Compound activity (PubChem BioAssay)
Only some compounds are listed: those with a hit (about 2% of all), similar ones and a draw of the others.
LYP inh 2 – inhibitors of human LYP (PTPN22) phosphatase; Q9Y2R2; inhibition, % at 2 µM; recombinant LYP catalytic domain, DiFMUP fluorescence; hit rate 0.21% among 96,000;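 active means inhibition at 2 µM at or above a set limit, the screen mean plus 3 SD, cut at about 24% in these data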;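 further: 0% = DMSO with enzyme and 100% = enzyme fully blocked by orthovanadate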
Target sequence (Q9Y2R2 whole entry, looked up, the tested form may be a part): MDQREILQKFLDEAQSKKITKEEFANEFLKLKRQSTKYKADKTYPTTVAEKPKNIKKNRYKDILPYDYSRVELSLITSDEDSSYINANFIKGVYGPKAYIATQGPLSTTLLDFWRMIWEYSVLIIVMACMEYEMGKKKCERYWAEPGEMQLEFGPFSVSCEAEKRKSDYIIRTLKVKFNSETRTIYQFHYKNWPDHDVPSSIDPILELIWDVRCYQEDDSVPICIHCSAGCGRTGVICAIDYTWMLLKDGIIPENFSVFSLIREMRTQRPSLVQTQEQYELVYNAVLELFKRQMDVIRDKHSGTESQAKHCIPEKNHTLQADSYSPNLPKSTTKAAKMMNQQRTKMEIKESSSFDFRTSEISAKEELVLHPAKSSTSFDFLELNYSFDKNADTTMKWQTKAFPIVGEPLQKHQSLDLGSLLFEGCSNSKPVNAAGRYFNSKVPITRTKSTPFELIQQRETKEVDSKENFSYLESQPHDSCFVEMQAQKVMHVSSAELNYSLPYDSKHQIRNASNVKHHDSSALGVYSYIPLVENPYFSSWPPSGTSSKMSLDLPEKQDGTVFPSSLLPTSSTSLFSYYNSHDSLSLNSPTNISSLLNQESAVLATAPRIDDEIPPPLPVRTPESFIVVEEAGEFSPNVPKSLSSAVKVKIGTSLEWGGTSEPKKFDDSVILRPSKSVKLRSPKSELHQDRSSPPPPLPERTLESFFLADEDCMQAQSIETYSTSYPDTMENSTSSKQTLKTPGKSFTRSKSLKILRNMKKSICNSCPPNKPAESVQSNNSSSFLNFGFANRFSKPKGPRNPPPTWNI
PLK1 inh – inhibitors of human PLK1 kinase; recombinant PLK1 kinase, TR-FRET peptide phosphorylation; P53350; hit rate 0.53% among 97,000; inhibition, % at 10 µM; AID 619;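 active means inhibition of 50% or more in the single-concentration screen; inactive means inhibition below 50%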;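 further: 0% = DMSO max control and 100% = H-89 dihydrochloride min control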
EphB4 ephrin blk – EphB4-ephrin-B2 interaction antagonism; hit rate 0.15% among 97,000; P54760; inhibition, % at 7 µM; EphB4 LBD / TNYL-RAW-Alexa532 peptide, fluorescence polarization;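 active means inhibition above the screen-wide mean inhibition plus 3 SD, cut at about 15% in these data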;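 further: 0% = DMSO wells and 100% = excess unlabeled TNYL-RAW peptide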
HIV Rev-RRE inh – HIV Rev-RRE protein-RNA interaction inhibition; Rev peptide-RRE RNA binding, FRET; AID 704; hit rate 0.79% among 97,000; inhibition, % at 8 µM;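 active means inhibition above the screen-wide mean plus 3 SD, cut at about 35% in these data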;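 further: 0% = median DMSO wells and 100% = median Neomycin B control wells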
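Test system: Cy5-tagged RRE RNA duplex with fluorescein-tagged Rev peptide | Read-out: % inhibition of FRET ratio versus controls | Probe or stimulus: Labelled Rev peptide | Incubation: 5 min RNA-compound premix plus 15 min binding step, 25 °C | Technique: FRET fluorescence readout | Benchmarks: DMSO low control, neomycin B high control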
Plk1 PBD FP – inhibitors of human Plk1 polo box domain binding; P53350; Plk1 PBD phosphopeptide binding, fluorescence polarization; inhibition, %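 (tested at about 20 µM)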; hit rate 0.13% among 97,000; in the data active means inhibition above about 34%, passing the limit was not always enough
LYP act – activators of human LYP (PTPN22) phosphatase | activation, % at 2 µM | recombinant LYP, DiFMUP fluorescence; 0 = plate median, 100 = signal doubled | Q9Y2R2 | hit rate 0.11% among 96,000;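 active means activation at 2 µM above a set limit, the mean plus 5 SD, cut at about 37% in these data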
An asterisk follows results filed as active; . = no result shown; [ ] = another dose, or the depositor's remark.

SMILES | LYP inh 2 | PLK1 inh | EphB4 ephrin blk | HIV Rev-RRE inh | Plk1 PBD FP | LYP act
CC(=O)/C=C1\SC(CC(=O)O)C(=O)N1c1ccccc1 (stereo not given) | -1.7 | -15.9 | -1.8 | 11.9 | -10.0 | 0.3
Cc1cc(C)c(S(=O)(=O)c2ccccc2)c(Cl)n1 | 1.4 | 63.9* | -6.1 | 0.4 | 8.9 | 1.9
O=C(NC(=S)Nc1ccc2[nH]ncc2c1)c1ccccc1 | -2.4 | 24.0 | 1.7 | 6.0 | -17.6 | -0.6
CS(=O)(=O)Cc1nc2ccccc2oc1=O | 1.4 | -7.2 | 11.6 | 9.6 | 1.3 | -2.0
Cn1c(NC(=O)c2cccc(C(F)(F)F)c2)cc(=O)n(C)c1=O | -15.2 | 3.1 | -1.2 | -3.5 | -6.7 | 12.1
O=c1[nH]c(Nc2ccccc2)cc2ccccc12 | 2.9 | -7.9 | 0.0 | 61.3* | 9.2 | -4.8
O=C(NNC(=O)c1cc2cc3ccccc3nc2s1)c1cccc(Cl)c1 | 27.1* | -22.8 | -6.9 | -16.9 | 10.3 | -24.7
COc1cc(/C=c2\s/c(=C(/C#N)C(=O)N3CCCC3)n(-c3ccccc3)c2=O)ccc1O | -0.5 | -17.6 | -5.0 | 46.0* | -63.3 | -1.2
Cc1nc2ccc(Cl)cc2nc(C)/c1=N\O | 4.3 | -4.7 | 12.2 | 13.0 | -13.3 | -4.9
CC(C)CNc1nnnc2c1sc1nc(N3CCOCC3)c3c(c12)CC(C)(C)SC3 | 24.6* | -10.8 | 1.1 | 4.2 | 25.6 | -20.9
Cc1c(CN(C)C(=O)c2sc3cc(Cl)ccc3c2Cl)cnn1C | 2.4 | -10.8 | -2.8 | 2.4 | 1.9 | -2.6
CCOC(=O)c1oc2cccc(O)c2c1CN(Cc1ccccc1)C(C)=O | -5.6 | -1.1 | 19.5* | 11.6 | 7.3 | 4.1
CCOC(=O)c1ccc(NC(=O)Nc2ccc(OC)c(OC)c2)cc1 | -3.4 | 50.9* | -3.2 | 4.2 | -6.3 | 4.0
Cc1ccc(Cn2c(NCCc3ccccc3)nc3c2c(=O)n(C)c(=O)n3C)cc1 | 2.4 | 0.9 | -0.7 | 0.9 | 19.8 | 1.6
CN(C)S(=O)(=O)c1ccc(C(=O)OCn2nnc3ccccc3c2=O)cc1 | -21.1 | -20.1 | 3.8 | 7.3 | -10.2 | 17.2
O=[N+]([O-])c1ccc(N/N=C/c2c[nH]c3ccccc23)c(S(=O)(=O)Nc2ccc(Cl)cc2)c1 | 0.3 | -10.1 | 4.5 | 64.6*[fluorescence artefact?] | -7.7 | 1.5
O=S(=O)(c1ccc(Oc2ccc(Cl)cc2)c(S(=O)(=O)N2CCCCC2)c1)N1CCCCC1 | 12.6 | -11.1 | 6.4 | 6.2 | 30.3 | -12.7
COc1ccc(S(=O)(=O)N2CC3CCCN3c3ccc(C(F)(F)F)cc32)cc1 (stereo not given) | 14.2 | -11.5 | 0.0 | 20.0 | -14.5 | -10.7
COC(=O)c1cc(NC(=O)c2cccc(C(F)(F)F)c2)c(=O)oc1C/C=N/OCc1cccc(Cl)c1Cl | 13.3 | -4.1 | -36.5 | 38.9* | 2.1 | -13.8
CCOC(=O)C1(C)NC(c2ccc(OC)cc2OC)C2C(=O)N(c3cccc(OC)c3)C(=O)C21 (stereo not given) | 5.8 | -10.5 | 1.0 | 6.4 | -13.3 | -6.9
Cc1nnc(N(Cc2ccco2)C(=O)c2ccc(C#N)cc2)s1 | 26.9* | -7.2 | -1.7 | 1.5 | 2.0 | -26.6
COc1ccc2oc(C(=O)CCC(=O)O)c(N)c2c1 | . | 63.0* | -7.8 | 3.5 | 12.1 | .
CCN(CC)CCCn1c(C)cc2c(c1=O)C(c1cccc(Cl)c1)C(C#N)=C(N)O2 (stereo not given) | -7.3 | -4.6 | -6.7 | -1.6 | 46.5* | 5.0
CC(C)C(CCNC(=O)CC(Cc1ccccc1)c1ccco1)c1ccco1 (stereo not given) | 24.1* | -8.9 | 0.0 | 4.7 | -20.4 | -21.2
CNc1nc(OCC(F)(F)F)nc(N2CCN(C34CC5CC(CC(C5)C3)C4)CC2)n1 | 5.7 | 4.4 | 3.6 | 0.0 | 4.5 | -5.1
CCOC(=O)c1ccc(NC(=O)CSc2nc(NC(=O)c3ccccc3)c3c(C)c(C)oc3n2)cc1 | 25.3* | 0.2 | 0.6 | -0.7 | -9.8 | -23.9
COc1ccccc1NS(=O)(=O)c1cc([N+](=O)[O-])ccc1N/N=C/c1c(C)[nH]c2ccccc12 | -1.5 | -9.2 | 1.9 | 66.2*[fluorescence artefact?] | 7.1 | 3.3
CCN(CC)CCCn1c(C)cc2c(c1=O)C(c1cc(OC)c(OC)cc1OC)C(C#N)=C(N)O2 (stereo not given) | 8.8 | -7.1 | 11.1 | 4.2 | 18.9 | -9.9
CC(C)C(CCNC(=O)CN1C(=O)c2ccccc2C1=O)c1ccco1 (stereo not given) | 7.6 | -4.1 | -1.5 | 0.5 | -14.5 | -4.2
